According to the array DNA melting data of Ke et al. (doi:10.1101/2024.01.08.574731):

Key:
[1] = melting temperature; fluorescence melt of hairpins on a sequencing array, two-state fit, raised by 9.35 °C to match UV melts; settings: sodium 0.088 M
Method in brief: (§1)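 Library hairpins on a sequenced MiSeq flow cell carried annealed Cy3 and quencher oligos, and their Cy3 fluorescence was imaged in 50 mM Na-HEPES pH 8.0 with 25 mM NaCl, in 2.5 °C steps up to 60 °C. Signals were normalised to Cy3 before quenching and to control constructs. Melting temperature and folding enthalpy were obtained from bootstrapped two-state fits, combined by inverse-variance weighting across four replicates, and the fitted temperatures were then raised by 9.35 °C to match UV melts.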

[2] = folding enthalpy; higher = less favourable; fluorescence melt of hairpins on a sequencing array, two-state fit; settings: sodium 0.088 M
Method in brief: as §1

Sequence	Tm [1] [°C]	folding enthalpy [2] [kcal/mol]
GAACGTGGAAACATGTTC ((((.((....)).))))	47.2	-36.2
GTTGCTCGAAAGAGAAAC (((.(((....))).)))	48	-32.3
GTCAGGAAACTGAC (((((....)))))	53.6	-25.6
GATCTTCTCTAAGATC ((((((....))))))	42.8	-35
GTCTTCGAAAGAATGGAC ((((((....)))..)))	27.2	-14.9
GTGCAACGAAAGTTCCAC (((.(((....))).)))	38.1	-10.3
GTGAAGTCGAAAGACCAC (((..(((....))))))	38.3	-23.9
GGGGACGAAAGTCGACCC ((((((....)))..)))	48.9	-18.3
GTTTGGAAACAAAC (((((....)))))	45.6	-24.5
GCTTCGCGAAAGCCAAGC ((((.((....)).))))	50.3	-18.2
GGAAACGAAAGTTTGTCC ((((((....)))..)))	27.4	-18.8
GATCGGCTCCCGATC ((((((...))))))	57.8	-38.4
GCATGGCGAAAGCAATGC ((((.((....)).))))	64.8	-30.6
GAACCCGAAAGGGAATTC ((((((....)))..)))	31.4	-12.1
GTCCTCGAAAGAGTAGAC ((((((....)))..)))	35.9	-19.8
GGTCGTGGAAACGTGACC ((((..(....)..))))	46.5	-20.4
GGATCTTCGAAAGAATCC (((..(((....))))))	25.8	-10.7
GGTTTCGAAAGAAACC ((((((....))))))	64.2	-40.8
GATCCTTTAGAGGATC ((((((....))))))	52.2	-43.7
GATCAAGATCTTGATC ((((((....))))))	49.9	-47.1
GGCGCCGAAAGGCCGGCC ((((((....)))..)))	58.7	-17.2
GAAACTGGAAACAGTTTC (((((((....)))))))	56.9	-51.5
GCTCCTGGAAACAGAAGC (((.(((....))).)))	39.9	-28.5

Sequence	Tm [1] [°C]	folding enthalpy [2] [kcal/mol]
GCGGTGCCCCGC ((((....))))	54.3	-18.8
GCAAACGCGAAAGCGTGC (((..(((....))))))	55.7	-13.7
GCTCCCGGAAACAGGAGC (((((.(....).)))))	49.5	-34.3
GTGCCGCGAAAGCGACAC (((.(((....))).)))	65.7	-34.4
GAGACCGGAAACAGTCTC (((((.(....).)))))	40.4	-27.5
GCTCGGCGAAAGCCACGC ((..(((....)))..))	43.3	-11.5
GTCGAAGGAAACTTTGGC (.(.(((....))).).)	29.9	-22.4
GTGCGAGGAAACTCGTAC ((.((((....)))).))	53.4	-31.6
GGACGAGGAAACTTGTCC ((((.((....)).))))	50.7	-43.5
GATTTCGGAAACGAAGTC ((.((((....)))).))	39.3	-23.8
GCTTCCGAAAGGAATAGC ((((((....)))..)))	44	-17.8
GCGGGGTCCCGC ((((....))))	65.1	-29.3
GCTATCGAAAGATAGAGC ((((((....)))..)))	42.7	-23.4
GACAGCGGAAACGCCGTC (((.(((....))).)))	50.6	-18.6
GGGGGAGGAAACTCCTCC ((.((((....)))).))	53.4	-22
GTAGGGGGAAACCCTTAC (((.(((....))).)))	42	-17.4
GTGGTTGGAAACAACTGC (..((((....))))..)	43.4	-17.6
GATCCACCCATGGATC ((((((....))))))	50.7	-34.2
GGCCAGAAATGGCC (((((....)))))	67.5	-29
GCCATAGCGAAAGCTGGC (((..(((....))))))	56.5	-25.5
GATCTTACTTAAGATC ((((((....))))))	44.1	-35.6
GATCTGCCGCAGATC ((((((...))))))	48.1	-41.5
GAAAAGGGAAACTTTTTC (((((.(....).)))))	29.6	-11.5

Sequence	Tm [1] [°C]	folding enthalpy [2] [kcal/mol]
GCTACACGAAAGTGAGC (((.(((....))))))	49.4	-19.2
GAACACGAAAGTGGTTC ((((((....))).)))	47.1	-18.6
GGGTTTCGAAAGAATCCC (((.(((....))).)))	50.1	-36.6
GTTCTACGAAAGTAAAC (((.(((....))))))	27.6	-10.8
GCTTAGCGAAAGCTAGC (((.(((....))))))	53.8	-19.2
GTCTAACGAAAGTTTGAC (((.(((....))).)))	47.6	-36.7
GCCTTCGAAAGAATTGGC ((((((....)))..)))	37	-22.9
CGCGGAAATGTCCGCG ((((((....))))))	69.1	-32.5
GTTGTCCGAAAGGATAAC (((.(((....))).)))	51.9	-44.9
GTTCCTGGAAACAGGGAC ((.((((....)))).))	50.8	-35.1
GGGGTCGAAAGACCTCCC ((((((....)))..)))	51.4	-11.7
GCCTAGCGAAAGCAACGC ((.(.((....)).).))	23.8	-8.35
GCAATGGAAACATTGC ((((((....))))))	58.1	-42.1
GAAGTCGGAAACGGTTTC (((..((....))..)))	28.4	-8.25
GATCTGCATACAGATC ((((((....))))))	52.1	-43.2
GATCGGTGACCGATC ((((((...))))))	55.5	-38.7
GATCAACGAAAGTTTATC (((.(((....))).)))	32.5	-28
GATCACACCCGTGATC ((((((....))))))	57.8	-35.2
GGTTACGAAAGTACTACC ((((((....)))..)))	28.4	-23.2
GATCTAGTTATAGATC ((((((....))))))	48.9	-33.8
GTGCAAGGAAACCTGCAC (((((.(....).)))))	51.4	-35.9
GATGTTGGAAACAACATC (((((((....)))))))	58.4	-44.6
GCTGGCGAAAGCCAAGC ((((((....))).)))	66.5	-20.2

Sequence	Tm [1] [°C]	folding enthalpy [2] [kcal/mol]
GTCTAGGGAAACCTGGAC (((.(((....))).)))	47.4	-30.2
GGGTCCGAAAGGAGTCCC ((((((....)))..)))	46.5	-19.6
GGATTAGCGAAAGCTTCC (((..(((....))))))	32.7	-11.1
GTGGTCACGAAAGTGCAC (((..(((....))))))	39.9	-16.1
GGATAACGAAAGTTTTCC (((.(((....))).)))	43.7	-27.6
GCCTCTCGAAAGAGTGGC (((.(((....))).)))	57.4	-41.8
CCGATGAAAATCGG (((((....)))))	55.6	-21.4
GTGGAGGGAAACCTCCAC (((((((....)))))))	66.5	-40.9
GATCAATTGTTGATC ((((((...))))))	41.5	-30.6
GATCGATCAGTCGATC ((((((....))))))	51.1	-43.1
GGAGTCGAAAGACCGTCC ((((((....)))..)))	32.2	-12.7
GGTCGTGGAAACACGATC (.(((((....))))).)	54	-38
GGCCCTGGAAACGGGGCC (((((.(....).)))))	67.5	-31.4
GCCTCGCGAAAGCGGGC (((.(((....))))))	67.7	-16.4
GACGAGCGAAAGCTAGTC (((.(((....))).)))	56.8	-31
GGTTTCCCGAAAGGGACC (((..(((....))))))	33.8	-12.3
GTGAGGGGAAACCCTTGC (..((((....))))..)	38.7	-16.4
GATCCTTCCAAGGATC ((((((....))))))	55.3	-47
GCGCCTGGAAACAGACGC (((.(((....))).)))	55.8	-29.4
GCGAGGCGAAAGCAACGC (((..((....))..)))	61.8	-21.6
GCTGTTCCGAAAGGAAGC (((..(((....))))))	35.1	-14
GTGTACCGAAAGGTCCAC (((.(((....))).)))	48.1	-31
GCGAGGCGAAAGCAGCGC (((..((....))..)))	68.9	-29.9
